This note sets out measurements from ChEMBL document CHEMBL1125571, “Potent inhibitors of platelet aggregation based upon the Arg-Gly-Asp-Phe sequence of fibrinogen. A proposal on the nature of the binding interaction between the Asp-carboxylate of RGDX mimetics and the platelet GP IIb-IIIa receptor” (J Med Chem, 1992).

Test [1] concerns the target T1, Integrin alpha-IIb/beta-3 (Homo sapiens, UniProt P05106+P08514). Briefly: Inhibition of Fibrinogen receptor binding. Format: protein-complex assay.
For test [2], the target named is T1, Integrin alpha-IIb/beta-3. The test can be described thus: Inhibition of platelet aggregation (PRP) (inactive). The format is functional. In short, it runs like this: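 Aggregation of platelets in platelet-rich plasma was induced with ADP, and inhibition of this aggregation was measured.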
Test [3] addresses T1, Integrin alpha-IIb/beta-3. The test can be described thus: Inhibition of 125 I-Fibrinogen binding to Fibrinogen receptor (inactive). Format: protein-complex assay.
The target in test [4] is T1, Integrin alpha-IIb/beta-3. The test can be described thus: Inhibition of 125 I-Fibrinogen binding to Fibrinogen receptor. Format: protein-complex assay.

T1 sequence (P05106 27-788 limits assumed): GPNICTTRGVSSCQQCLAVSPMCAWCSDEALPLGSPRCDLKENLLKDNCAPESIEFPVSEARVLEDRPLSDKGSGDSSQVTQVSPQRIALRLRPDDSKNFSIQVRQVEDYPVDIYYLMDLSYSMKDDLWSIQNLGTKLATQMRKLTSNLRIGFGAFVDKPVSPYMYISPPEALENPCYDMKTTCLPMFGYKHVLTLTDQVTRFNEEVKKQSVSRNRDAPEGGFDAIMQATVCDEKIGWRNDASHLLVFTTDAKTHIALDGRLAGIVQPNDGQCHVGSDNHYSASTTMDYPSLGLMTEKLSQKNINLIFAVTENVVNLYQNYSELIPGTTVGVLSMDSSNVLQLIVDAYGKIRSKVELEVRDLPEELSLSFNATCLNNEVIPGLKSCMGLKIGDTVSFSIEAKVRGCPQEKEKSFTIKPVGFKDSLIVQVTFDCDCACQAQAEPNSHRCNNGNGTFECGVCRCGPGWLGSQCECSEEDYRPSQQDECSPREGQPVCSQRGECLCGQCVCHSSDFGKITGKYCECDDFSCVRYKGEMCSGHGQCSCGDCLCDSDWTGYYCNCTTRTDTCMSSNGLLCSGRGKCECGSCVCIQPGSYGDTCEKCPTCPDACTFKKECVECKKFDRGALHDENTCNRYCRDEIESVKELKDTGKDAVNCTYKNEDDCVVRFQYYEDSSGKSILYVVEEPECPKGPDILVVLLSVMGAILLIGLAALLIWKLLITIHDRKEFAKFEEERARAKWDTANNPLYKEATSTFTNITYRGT
T1 sequence (P08514 32-887 limits assumed): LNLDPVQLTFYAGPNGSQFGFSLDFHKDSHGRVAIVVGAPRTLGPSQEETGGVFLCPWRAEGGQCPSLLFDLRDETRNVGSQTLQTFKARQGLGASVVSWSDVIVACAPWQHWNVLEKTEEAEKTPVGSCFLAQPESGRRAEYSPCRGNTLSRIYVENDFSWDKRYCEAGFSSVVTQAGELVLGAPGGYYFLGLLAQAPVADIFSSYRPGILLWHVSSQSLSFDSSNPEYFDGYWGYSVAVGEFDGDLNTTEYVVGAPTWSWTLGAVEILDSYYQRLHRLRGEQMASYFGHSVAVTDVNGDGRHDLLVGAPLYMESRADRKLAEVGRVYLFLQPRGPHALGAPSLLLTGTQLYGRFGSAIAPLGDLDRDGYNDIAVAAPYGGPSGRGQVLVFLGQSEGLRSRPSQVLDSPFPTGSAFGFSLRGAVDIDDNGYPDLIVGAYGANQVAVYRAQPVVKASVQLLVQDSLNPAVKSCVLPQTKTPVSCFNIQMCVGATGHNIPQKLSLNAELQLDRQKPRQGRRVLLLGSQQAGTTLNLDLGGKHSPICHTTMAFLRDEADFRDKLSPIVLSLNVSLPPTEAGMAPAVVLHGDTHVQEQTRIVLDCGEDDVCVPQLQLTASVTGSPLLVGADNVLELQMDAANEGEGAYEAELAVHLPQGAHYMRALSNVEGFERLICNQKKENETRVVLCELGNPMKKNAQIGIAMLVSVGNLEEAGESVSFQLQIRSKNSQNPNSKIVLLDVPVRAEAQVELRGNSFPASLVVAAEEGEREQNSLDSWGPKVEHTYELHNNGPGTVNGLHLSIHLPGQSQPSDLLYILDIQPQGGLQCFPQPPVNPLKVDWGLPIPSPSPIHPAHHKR
T1 sequence (P08514 891-1039 limits assumed): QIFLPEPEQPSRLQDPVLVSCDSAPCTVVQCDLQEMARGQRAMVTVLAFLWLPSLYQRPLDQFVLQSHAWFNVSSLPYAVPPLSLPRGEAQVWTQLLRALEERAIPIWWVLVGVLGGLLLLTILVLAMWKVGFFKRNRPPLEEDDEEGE

In general, IC50 refers to the point on the concentration scale where inhibition reaches its midpoint. A lower IC50 goes with inhibition by little substance. With `N=C(N)NCCCCCCCC(=O)N[C@@H](CC(=O)O)C(=O)N[C@@H](Cc1ccccc1)C(=O)O`, the IC50 in test [1] was found to be 0.6 µM.

Regarding `N=C(N)NCCCCCCCC(=O)N[C@@H](CC1N=NN=N1)C(=O)N[C@@H](Cc1ccccc1)C(=O)O`, the half-inhibitory concentration (IC50) entry in test [2] and in test [3] was “Not Active” throughout. For the compound `N=C(N)NCCCCCCCC(=O)N[C@@H](CC(=O)O)C(=O)NCCc1ccccc1`, the IC50 in test [1] came out at 30 µM. In test [4], `N=C(N)NCCCCCCCC(=O)N[C@@H](CC(=O)O)C(=O)N[C@@H](Cc1ccccc1)C1N=NN=N1` came in with an IC50 of 2 µM.
